Reference: ChEMBL document CHEMBL4732272, “Remodelin Is a Cryptic Assay Interference Chemotype That Does Not Inhibit NAT10-Dependent Cytidine Acetylation” (ACS Med Chem Lett, 2021)
Activity calls are given as the source filed them. No cut-off for these calls is given here.

What was measured:
[1] = Aggregation property of the compound assessed as detergent sensitive inhibition of beta-lactamase AmpC at 33 to 100 uM; type: physicochemical; details: dose 33-100 µM
[2] = biological target: T1, RNA cytidine acetyltransferase (Homo sapiens) (UniProt Q9H0A0); assay: Inhibition of NAT10-catalyzed RNA cytidine acetylation in human HeLa cells assessed as decrease in ac4C level at 10 to 50 uM after 24 to 48 hrs by dot blot assay; type: cell-based; details: dose 10-50 µM, time 24-48 hrs
T1 sequence (whole entry): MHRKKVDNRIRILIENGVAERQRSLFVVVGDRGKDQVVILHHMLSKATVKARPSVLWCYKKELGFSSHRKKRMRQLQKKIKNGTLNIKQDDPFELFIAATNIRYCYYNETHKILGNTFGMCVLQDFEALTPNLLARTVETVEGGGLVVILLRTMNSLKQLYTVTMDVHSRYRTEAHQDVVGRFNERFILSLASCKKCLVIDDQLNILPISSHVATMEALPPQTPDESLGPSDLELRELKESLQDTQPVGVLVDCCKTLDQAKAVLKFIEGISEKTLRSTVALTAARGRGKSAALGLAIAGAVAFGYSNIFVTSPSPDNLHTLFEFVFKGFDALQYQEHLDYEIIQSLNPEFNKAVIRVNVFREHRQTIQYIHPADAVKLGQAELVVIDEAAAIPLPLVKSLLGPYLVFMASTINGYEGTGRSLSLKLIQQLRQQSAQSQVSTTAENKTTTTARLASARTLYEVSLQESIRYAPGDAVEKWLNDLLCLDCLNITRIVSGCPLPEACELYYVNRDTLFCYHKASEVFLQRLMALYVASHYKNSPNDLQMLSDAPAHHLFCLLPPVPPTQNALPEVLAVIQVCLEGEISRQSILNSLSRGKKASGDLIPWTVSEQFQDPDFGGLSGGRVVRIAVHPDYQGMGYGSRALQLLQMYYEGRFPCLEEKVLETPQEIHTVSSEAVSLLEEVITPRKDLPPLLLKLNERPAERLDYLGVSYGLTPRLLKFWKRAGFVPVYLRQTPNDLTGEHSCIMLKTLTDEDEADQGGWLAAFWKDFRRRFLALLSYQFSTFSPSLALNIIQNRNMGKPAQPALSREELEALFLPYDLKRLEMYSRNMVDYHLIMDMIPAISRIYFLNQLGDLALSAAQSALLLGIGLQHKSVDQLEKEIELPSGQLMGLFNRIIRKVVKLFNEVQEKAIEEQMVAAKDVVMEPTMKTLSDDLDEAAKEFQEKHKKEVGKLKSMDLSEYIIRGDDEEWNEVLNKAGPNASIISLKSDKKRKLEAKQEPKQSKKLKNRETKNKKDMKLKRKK

[3] = Redox activity of the compound assessed as H2O2 production at 250 uM in presence of DTT by horseradish peroxidase-phenol red counter screen based assay; type: physicochemical
[4] = Stability of the light-protected compound in aqueous buffer measured for 7 days; type: physicochemical; details: 168 h, time 7 day
Summary of the method: (§1)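 Remodelin solutions followed over time: in aqueous buffer kept from light for 7 days; in DMSO monitored for darkening colour and new aromatic NMR resonances.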

[5] = Thiol reactivity with CoA at 1 to 50 uM measured after 30 mins by DACM thiol consumption assay; type: ADME; details: 0.5 h, dose 1-50 µM
[6] = Redox activity of the compound assessed as H2O2 producion at 250 uM by horseradish peroxidase-phenol red counter screen based assay; type: physicochemical
[7] = Stability of the compound in DMSO-d6 solution assessed as discoloration to dark brown colour in presence of light; type: physicochemical; summary of the method: as §1
[8] = Thiol-reactivity using La antigen containing reactive cysteine C232 and C245 in presence of DTT by ALARM NMR analysis; type: ADME
[9] = biological target: T1, RNA cytidine acetyltransferase (Homo sapiens); assay: Inhibition of NAT10-catalyzed RNA cytidine acetylation in human HeLa cells assessed as decrease in ac4C level at 50 uM after 48 hrs by Northern blot assay; type: cell-based
Summary of the method: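 Following 48 h remodelin treatment, RNA probed by dot blot or Northern blot with an anti-ac4C antibody.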

Tubulin (Homo sapiens) = Tubulin (Homo sapiens) (UniProt P68371+Q9H4B7+P0DPH7+P68366+Q13509+Q71U36+P04350+Q3ZCM7+P07437+P68363+Q9BQE3+Q6PEY2+Q13885+Q9BVA1+Q9BUF5); assay: Induction of tubulin acetylation in human HEK293T cells at 10 to 50 uM measured after 48 hrs by western blot analysis; type: cell-based; details: dose 10-50 µM
[10] = biological target: T1, RNA cytidine acetyltransferase (Homo sapiens); assay: Inhibition of NAT10-catalyzed RNA cytidine acetylation in human HeLa cells assessed as decrease in ac4C level at 10 to 50 uM after 48 hrs by LC-MS assay; type: cell-based; details: dose 10-50 µM
Summary of the method: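 Wild-type cells treated with remodelin for 48 h; RNA ac4C levels quantified by LC-MS, with CRISPR-Cas9 NAT10 disruption as comparator.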

[11] = biological target: T1, RNA cytidine acetyltransferase (Homo sapiens); assay: Binding affinity to recombinant NAT10 acetyltransferase domain (494 to 753 residues) (unknown origin) by isothermal titration calorimetry
Summary of the method: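 Recombinant NAT10 acetyltransferase domain (residues 494–753) titrated with acetyl-CoA or remodelin by isothermal titration calorimetry.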

[12] = Aggregation property of peptides assessed as colloidal aggregate formation at 25 uM by dynamic light scattering analysis; type: physicochemical
[13] = biological target: T1, RNA cytidine acetyltransferase (Homo sapiens); assay: Inhibition of NAT10-catalyzed RNA cytidine acetylation in human HeLa cells assessed as decrease in ac4C at helix 45 of 18S rRNA at 50 uM after 4 days by UV-HPLC analysis; type: cell-based; details: time 4.0 day
Summary of the method: (§2)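 Helix 34 and helix 45 ac4C of 18S rRNA analysed […] by UV-HPLC after cells were treated with remodelin at 50 μM for 4 d; NAT10 KD cells served as comparator.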

[14] = biological target: T1, RNA cytidine acetyltransferase (Homo sapiens); assay: Stabilization of full length recombinant NAT10 (unknown origin) by DSLS based analysis
Summary of the method: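 Full-length recombinant NAT10 thermal stability measured by differential static light scattering with ATP, acetyl-CoA or remodelin added.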

[15] = biological target: T1, RNA cytidine acetyltransferase (Homo sapiens); assay: Inhibition of NAT10-catalyzed RNA cytidine acetylation in human HeLa cells assessed as decrease in ac4C at helix 45 of 18S rRNA at 50 uM after 48 hrs by nucleotide resolution sequencing analysis; type: cell-based
Summary of the method: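 Helix 45 of 18S rRNA (C1842) read by nucleotide-resolution ac4C sequencing after 50 μM remodelin for 48 h; C→T change at the site scored as ac4C present, no mutation as loss; NAT10 KD as comparator.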

[16] = Stability of the compound in DMSO-d6 solution assessed as drug degradation measured after 24 hrs by NMR analysis; type: physicochemical
[17] = biological target: T1, RNA cytidine acetyltransferase (Homo sapiens); assay: Inhibition of NAT10-catalyzed RNA cytidine acetylation in human HeLa cells assessed as decrease in ac4C at helix 34 of 18S rRNA at 50 uM after 4 days by UV-HPLC analysis; type: cell-based; details: time 4.0 day; summary of the method: as §2
K562 [18] = assay: Covalent protein binding in human K562 cells at 10 to 100 uM in presence of remodelin by rhodamine azide based fluorescence analysis; type: functional, cell-based; details: dose 10-100 µM
Summary of the method: (§3)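 K562 cancer cell lysates incubated with clickable probes across a dose range (down to 10 μM), then click-labelled with rhodamine azide to visualise proteome labelling; competition run with remodelin added.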

K562 [19] = assay: Covalent protein binding in human K562 cells by rhodamine azide based fluorescence analysis; type: functional, cell-based; details: dose 10-100 µM; summary of the method: as §3

Structure (SMILES): N#Cc1ccc(-c2csc(NN=C3CCCC3)n2)cc1
- Activity [1]: Not Active
- inhibition [2]: inactive
- Activity [3]: Not Active
- Stabilty [4]: Stable
- Activity [5]: Not Active
- Activity [6]: Not Active
- Stabilty [7]: Unstable
- Activity [8]: Active
- inhibition [9]: inactive
- Activity (Tubulin (Homo sapiens)): inactive
- inhibition [10]: inactive
- Activity [11]: inactive
- Activity [12]: Active
- inhibition [13]: inactive
- Activity [14]: inactive
- inhibition [15]: inactive
- Stabilty [16]: Unstable
- inhibition [17]: inactive

Structure (SMILES): CC(=O)SCCNC(=O)CCNC(=O)[C@H](O)C(C)(C)COP(=O)(O)OP(=O)(O)OC[C@H]1O[C@@H](n2cnc3c(N)ncnc32)[C@H](O)[C@@H]1OP(=O)(O)O
- Activity [11]: Active
- Activity [14]: Active

Structure (SMILES): Nc1ncnc2c1ncn2[C@@H]1O[C@H](COP(=O)(O)OP(=O)(O)OP(=O)(O)O)[C@@H](O)[C@H]1O
- Activity [14]: Active

Structure (SMILES): C#CCNC(=O)c1ccc(-c2csc(NN=C3CCCC3)n2)cc1
- Stabilty [7]: Unstable
- Activity (K562 [18]): inactive
- Activity (K562 [19]): Dose-dependent effect

Structure (SMILES): C#CCN(N=C1CCCC1)c1nc(-c2ccc(Cl)cc2)cs1
- Activity (K562 [19]): Dose-dependent effect
